Data taken from ChEMBL document CHEMBL4351007, “Synthesis and biological evaluation of (1,2,4)triazole[4,3-a]pyridine derivatives as potential therapeutic agents for concanavalin A-induced hepatitis” (Eur J Med Chem, 2019).
Calls of active or inactive are those of the source. The rule behind the calls is not given here.

Assays:
[1] = test system: RAW264.7; assay: Antiinflammatory activity in mouse RAW264.7 cells assessed as LPS-induced nitric oxide level at 20 uM preincubated for 1 hr followed by LPS treatment and measured after 23 hrs by Griess reagent based assay (reference value: 96.06 to 102.81%); format: functional
Procedure, shortened: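 RAW264.7 cells seeded at 1 × 10^5/mL and left overnight. Compound (20 μM) added 1 h before LPS at 1 μg/mL, then 23 h more incubation. Nitrite in supernatant read with Griess reagent at 540 nm and expressed as NO relative to the LPS-only wells (%).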

[2] = test system: L02; assay: Cytotoxicity against human LO2 cells assessed as cell viability at 20 uM measured after 24 hrs by MTT assay; format: cell-based; conditions: l02, 24 h
Procedure, shortened: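 LO2 human liver cells (1.5–5 × 10^3 per well) seeded overnight, then exposed to compound for 24 h. MTT (5 mg/mL stock) added for 2–4 h at 37 °C. Formazan dissolved in DMSO and absorbance read at 570 nm. Three replicate experiments.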

[3] = test system: RAW264.7; assay: Inhibition of MCP-1 mediated chemotaxis in mouse RAW264.7 cells at 20 uM measured after 3 hrs by light microscopic analysis relative to control; format: functional; conditions: for inhibition at 20 µM: RAW264.7, 3 h
Procedure, shortened: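 RAW264.7 cells serum-starved for 3 h, then placed in the upper Transwell chamber in 0.5% BSA medium with compound (20 μM) or DMSO. Lower chamber held 200 ng/mL MCP-1. After 3 h at 37 °C, migrated cells fixed, crystal violet-stained and counted in randomly chosen fields. Inhibitory rate = 1 − N1/(N1+N2); three chambers per condition.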

[4] = organism: Mus musculus; assay: Hepatoprotective activity in mouse model of Con-A induced autoimmune hepatitis assessed as reduction in Con-A induced CD4-positive cells infiltration by […] microscopic analysis; format: functional, organism-based
Procedure, shortened: (§1)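 Livers collected 12 h after Con A 20 mg/kg i.v. plus compound 100 mg/kg i.p. Tissue formalin-fixed, paraffin-embedded and cut into 4–5 μm sections. Sections stained with H&E for light microscopy; further sections immunostained for CD4, CD11b and F4/80 and imaged by fluorescence microscopy.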

[5] = biological target: Transcription factor p65 (Mus musculus) (UniProt Q04207); assay: Inhibition of LPS-induced NF-kappaB p65 translocation in mouse RAW264.7 cells incubated for 22 hrs by DAPI staining based laser scanning confocal microscopic analysis; format: cell-based
Chain of Transcription factor p65 (Mus musculus) (Q04207 whole entry): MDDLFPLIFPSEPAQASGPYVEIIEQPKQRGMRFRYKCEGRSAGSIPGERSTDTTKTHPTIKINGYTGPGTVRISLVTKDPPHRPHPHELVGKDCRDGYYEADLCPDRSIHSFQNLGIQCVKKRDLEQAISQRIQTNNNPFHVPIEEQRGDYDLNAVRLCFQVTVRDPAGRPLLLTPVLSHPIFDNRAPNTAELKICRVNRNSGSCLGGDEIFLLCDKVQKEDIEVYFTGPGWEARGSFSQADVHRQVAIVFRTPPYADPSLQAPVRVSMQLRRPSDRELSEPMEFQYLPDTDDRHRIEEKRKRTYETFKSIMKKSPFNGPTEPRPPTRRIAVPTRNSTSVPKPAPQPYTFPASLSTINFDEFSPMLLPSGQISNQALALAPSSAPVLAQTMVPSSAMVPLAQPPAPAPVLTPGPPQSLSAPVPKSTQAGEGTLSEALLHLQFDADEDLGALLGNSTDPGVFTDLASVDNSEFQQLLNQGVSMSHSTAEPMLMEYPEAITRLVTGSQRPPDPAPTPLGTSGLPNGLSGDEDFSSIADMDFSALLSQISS
Procedure, shortened: (§2)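 RAW264.7 cells (2×10^4/well) seeded overnight and stimulated for 2 h with Con A (0.6 μM) or LPS (1 μg/mL), then compound at various concentrations for 22 h. Cells fixed in paraformaldehyde, permeabilized with Triton X-100 and blocked in BSA. Stained with anti-p65 and FITC secondary antibody, nuclei with DAPI; imaged by confocal microscopy.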

[6] = test system: RAW264.7; assay: Antiinflammatory activity against mouse RAW264.7 assessed as decrease in Con-A induced […] IL-10 expression level at 1 uM measured after 22 hrs by RT-PCR analysis; format: functional, cell-based
Procedure, shortened: (§3)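 RAW264.7 macrophages (DMEM, 10% FBS, 37 °C, 5% CO2) pretreated with Con A for 2 h, then compound at 1 μM for a further 22 h. mRNA quantified by SYBR real-time PCR (95 °C 30 s; 40 cycles of 95 °C 5 s, 60 °C 20 s), normalized to GAPDH, run in triplicate; mean ± SD, n=5.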

[7] = organism: Mus musculus; assay: Hepatoprotective activity in mouse model of Con-A induced autoimmune hepatitis assessed as decrease in necrosis of hepatocytes by H and E staining based […] microscopic analysis; format: functional, organism-based; procedure, shortened: as §1
[8] = test system: Mus musculus; assay: Antiinflammatory activity in mouse model of Con-A induced autoimmune hepatitis assessed as decrease in serum ALT level at 100 mg/kg, ip measured after 12 hrs relative to control; format: functional; design: scale not given: the % may be the effect or the level left
Procedure, shortened: (§4)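 Female BALB/c mice, 6–8 weeks old, SPF housing. Con A 20 mg/kg given i.v., then compound 100 mg/kg i.p. in 40% PEG 400/60% saline; model group received vehicle. Killed at 12 h. Plasma ALT and AST measured on an automatic analyzer. Mean ± SD, n=5; ANOVA with Tukey's test.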

[9] = test system: RAW264.7; assay: Antiinflammatory activity against mouse RAW264.7 assessed as decrease in Con-A induced TNF-alpha mRNA expression level at 1 uM measured after 22 hrs by RT-PCR analysis; format: functional, cell-based; procedure, shortened: as §3
[10] = biological target: Transcription factor p65 (Mus musculus) (UniProt Q04207); assay: Inhibition of Con A-induced NF-kappaB p65 translocation in mouse RAW264.7 cells incubated for 22 hrs by DAPI staining based laser scanning confocal microscopic analysis; format: cell-based; procedure, shortened: as §2
[11] = organism: Mus musculus; assay: Hepatoprotective activity in mouse model of Con-A induced autoimmune hepatitis assessed as reduction in Con-A induced F4/80-positive cells infiltration by […] microscopic analysis; format: functional, organism-based; procedure, shortened: as §1
[12] = test system: Mus musculus; assay: Antiinflammatory activity in mouse model of Con-A induced autoimmune hepatitis assessed as of MDSC accumulation at 100 mg/kg by flow cytometry analysis (reference value: 11.31%); format: functional
Procedure, shortened: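 Female BALB/c mice given Con A 20 mg/kg i.v. plus compound 100 mg/kg i.p. (PEG 400/saline vehicle), livers taken at 12 h. Liver single-cell suspensions prepared by mechanical disruption and 1 mg/mL collagenase I digestion, with red cells lysed. 1×10^6 cells stained for CD11b and Gr-1; MDSC percentage determined by flow cytometry.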

[13] = test system: RAW264.7; assay: Antiinflammatory activity against mouse RAW264.7 assessed as decrease in Con-A induced IL-6 mRNA expression level at 1 uM measured after 22 hrs by RT-PCR analysis; format: functional, cell-based; procedure, shortened: as §3
[14] = test system: RAW264.7; assay: Antiinflammatory activity against mouse RAW264.7 assessed as decrease in Con-A induced INF-gamma mRNA expression level at 1 uM measured after 22 hrs by RT-PCR analysis; format: functional, cell-based; procedure, shortened: as §3
[15] = test system: Mus musculus; assay: Antiinflammatory activity in mouse model of Con-A induced autoimmune hepatitis assessed as decrease in serum AST level at 100 mg/kg, ip measured after 12 hrs relative to control; format: functional; design: scale not given: the % may be the effect or the level left; procedure, shortened: as §4
[16] = organism: Mus musculus; assay: Hepatoprotective activity in mouse model of Con-A induced autoimmune hepatitis assessed as reduction in Con-A induced CD11b-positive cells infiltration by […] microscopic analysis; format: functional, organism-based; procedure, shortened: as §1

SMILES | Activity [1] [%] | Activity [2] | further results
Cc1nnc2c(NC(=O)c3cccc(C(F)(F)F)c3)cc(-c3ccc(Cl)cc3)cn12 | 30.98 | Non-Toxic | –
COc1ncccc1-c1cc(NC(=O)C2CCCCC2)c2nnc(C)n2c1 | 49.99 | Non-Toxic | –
CCCOc1ccc(Cl)cc1-c1cc(NC(=O)c2ccccc2F)c2nnc(C)n2c1 | 77.73 | Non-Toxic | –
COc1ncccc1-c1cc(NC(C)=O)c2nnc(C)n2c1 | 54.04 | Non-Toxic | –
CCS(=O)(=O)Nc1cc(-c2ccccc2)cn2c(C)nnc12 | 44.44 | Non-Toxic | –
COc1cccc(-c2cc(NC(C)=O)c3nnc(C)n3c2)c1 | 55.3 | Non-Toxic | –
CCS(=O)(=O)Nc1cc(-c2ccccc2-c2ccccc2)cn2c(C)nnc12 | 62.68 | Non-Toxic | –
CC(=O)Nc1cc(-c2cc(Cl)ccc2OCc2ccccc2)cn2c(C)nnc12 | 27.05 | Non-Toxic | –
CC(=O)Nc1cc(-c2ccccc2)cn2c(C)nnc12 | 44.71 | Non-Toxic | –
CCS(=O)(=O)Nc1cccc(-c2cc(NS(=O)(=O)CC)c3nnc(C)n3c2)c1 | 41.19 | Non-Toxic | –
CCOc1ccc(C)cc1-c1cc(NC(C)=O)c2nnc(C)n2c1 | 32.07 | Non-Toxic | –
CCS(=O)(=O)Nc1cc(-c2ccccc2OCc2ccccc2)cn2c(C)nnc12 | 72.57 | Non-Toxic | –
CCS(=O)(=O)Nc1cc(-c2cccnc2OC)cn2c(C)nnc12 | 49.93 | Non-Toxic | –
CCOc1cc(F)ccc1-c1cc(NS(=O)(=O)CC)c2nnc(C)n2c1 | 34.85 | Non-Toxic | –
CCS(=O)(=O)Nc1cc(-c2ccccc2C(F)(F)F)cn2c(C)nnc12 | 58.67 | Non-Toxic | –
CCCOc1ccc(Cl)cc1-c1cc(NC(C)=O)c2nnc(C)n2c1 | 49.05 | Non-Toxic | –
CC(=O)Nc1cc(-c2ccccc2Cl)cn2c(C)nnc12 | 48.41 | Non-Toxic | –
CC(=O)Nc1cc(-c2ccccc2-c2ccccc2)cn2c(C)nnc12 | 49.03 | Non-Toxic | –

SMILES | Activity [1] [%] | Activity [2] | further results
CCOc1cc(F)ccc1-c1cc(NC(=O)C2CCCCC2)c2nnc(C)n2c1 | 37.8 | Non-Toxic | inhibition [3]: Active
CCS(=O)(=O)Nc1cc(-c2cccc(C(F)(F)F)c2)cn2c(C)nnc12 | 27.18 | Non-Toxic | –
Cc1nnc2c(NC(=O)c3ccc(F)cc3)cc(-c3ccc(Cl)cc3)cn12 | 42.88 | Non-Toxic | –
CC(=O)Nc1cc(-c2ccc(CN3CCOCC3)cc2)cn2c(C)nnc12 | 42.4 | Non-Toxic | –
O=C1NC(=O)/C(=C/c2ccc3nccnc3c2)S1 | – | – | inhibition at 20 µM [3]: 40.5%
COc1ccc(C)cc1-c1cc(NC(C)=O)c2nnc(C)n2c1 | 58.83 | Non-Toxic | –
CCOc1ccc(C(=O)Nc2cc(-c3cc(F)ccc3OC)cn3c(C)nnc23)cc1 | 28.01 | Non-Toxic | Activity [4]: Active; inhibition [5]: Dose-dependent effect; Activity [6]: Active; Activity [7]: Active; Activity [8]: 65.39%; Activity [9]: Active; inhibition at 20 µM [3]: 52.6%; Activity [10]: Dose-dependent effect; Activity [11]: Active; Activity [12]: 8.39%; Activity [13]: Active; Activity [14]: Active; Activity [15]: 52.52%; Activity [16]: Active
CCS(=O)(=O)Nc1cc(-c2ccccc2Cl)cn2c(C)nnc12 | 152.42 | Non-Toxic | –
CC(=O)Nc1cc(-c2ccccc2C(F)(F)F)cn2c(C)nnc12 | 42.36 | Non-Toxic | –
CC(=O)Nc1cc(-c2cccc(OC(F)(F)F)c2)cn2c(C)nnc12 | 49.52 | Non-Toxic | –
CCS(=O)(=O)Nc1cc(-c2cc(C)ccc2OC)cn2c(C)nnc12 | 45.48 | Non-Toxic | –
CCOc1cc(F)ccc1-c1cc(NC(C)=O)c2nnc(C)n2c1 | 65.85 | Non-Toxic | –
CCS(=O)(=O)Nc1cccc(-c2cc(NC(C)=O)c3nnc(C)n3c2)c1 | 64.96 | Non-Toxic | –
CCS(=O)(=O)Nc1cc(-c2cc(Cl)ccc2OCc2ccccc2)cn2c(C)nnc12 | 26.01 | Non-Toxic | inhibition [3]: Active
COc1ccc(F)cc1-c1cc(NC(=O)c2c(F)cccc2F)c2nnc(C)n2c1 | 61.96 | Non-Toxic | –
COc1ccc(F)cc1-c1cc(NC(=O)c2ccc(OCc3ccccc3)cc2Cl)c2nnc(C)n2c1 | 32.06 | Non-Toxic | –
CC(=O)Nc1cc(-c2ccccc2F)cn2c(C)nnc12 | 83.06 | Non-Toxic | –
CCS(=O)(=O)Nc1cccc(-c2cc([N+](=O)[O-])c3nnc(C)n3c2)c1 | 26.74 | Non-Toxic | –
